For data set [1], the system named is Trypanosoma brucei. Put plainly: Antitrypanosomal activity against Trypanosoma brucei 427. The data set is classed as functional, organism-based.
For data set [2], the system named is Trypanosoma brucei. The data set can be described thus: Trypanocidal activity against bloodstream form of Trypanosoma brucei 427 after 48 hrs. The data set is classed as functional, organism-based. The conditions noted are these: Trypanosoma brucei, 427, 48 h.
The test system of the next data set is L6. The data set can be described thus: Cytotoxicity against rat L6 cells after 6 days by Alamar blue assay. The conditions noted are these: L6, 144 h. The data set is classed as cell-based. The essentials:
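Rat skeletal myoblast L6 cells seeded at 1 × 10^4 ml−1 in growth medium with a range of compound concentrations and held 6 days at 37 °C. Alamar Blue was then added and fluorescence read after a further 8 h. IC50 is the mean of triplicate experiments ± SEM.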

The nature of data set [3]: Selectivity index, ratio of IC50 for rat L6 cells to IC 50 for Trypanosoma brucei 427. The data set is classed as toxicity, cell-based. The conditions noted are these: L6 cells versus Trypanosoma brucei 427, read-out: Selectivity Index.
The subject of the next data set is Plasmodium falciparum. Put plainly: Antiplasmodial activity against chloroquine-resistant Plasmodium falciparum K1. The data set is classed as functional, organism-based. The essentials:
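K1 parasites grown in human A+ erythrocytes in RPMI 1640 with A+ serum and D-glucose; predominantly early ring-stage cultures used. Twofold serial dilutions run in duplicate from DMSO stocks (final DMSO ≤0.5%), at 2.5% haematocrit and 1% parasitaemia. Incubation was 48 h at 37 °C under 93% N2/3% O2/4% CO2. Growth was read as lactate dehydrogenase activity (APAD/NBT, 550 nm), and IC50 was taken by linear regression.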

Data set [4] in a line: Selectivity index, ratio of IC50 for rat L6 cells to IC50 for chloroquine-resistant Plasmodium falciparum K1. The conditions noted are these: read-out: Selectivity Index. The data set is classed as toxicity, cell-based.

SMILES strings stand for the structures. Where a name gives a salt, the structure may show the parent alone.

These results are taken from ChEMBL document CHEMBL1681701, “Huprines as a new family of dual acting trypanocidal-antiplasmodial agents” (Bioorg Med Chem, 2011).

On to `CC(C)C1=CC2Cc3nc4ccccc4c(N)c3C(C1)C2` (centres undefined), for which the half-maximal inhibitory concentration (IC50) (as a rule, the concentration at which inhibition is half-maximal) in the data set with Trypanosoma brucei [1] came to 0.3 µM.
In the data set with Trypanosoma brucei [1], `C=CCC1=CC2Cc3nc4ccccc4c(N)c3C(C1)C2` (centres undefined) registered an IC50 of 0.3 µM.
As to `Nc1c2c(nc3ccccc13)CC1C=C(c3ccccc3)CC2C1` (centres undefined), the figures for the IC50 in the data set with Trypanosoma brucei [2], in the data set on L6 and in the data set with Plasmodium falciparum were 1.65 µM, 3.51 µM and 7.12 µM, respectively. Also, in the data set on Trypanosoma brucei [2], the IC90 (usually the concentration at which the effect reaches the 90% level) is 4.7 µM. The selectivity ratio in data set [3] and in data set [4] was 2.1 in each case.
`CC1=CC2Cc3nc4cccc(F)c4c(N)c3C(C1)C2` (centres undefined): in the data set with Trypanosoma brucei [2], 3.71 µM corresponded to half-maximal inhibition (IC50) and the 90% effect level (IC90) was put at 15.8 µM.
In turn, `CC1=CC2Cc3nc4cc(Cl)ccc4c(N)c3C(C1)C2` (centres undefined) returned an IC50 in the data set with Trypanosoma brucei [1] of 0.3 µM.
`CCC1=C[C@@H]2Cc3nc4cc(Cl)ccc4c(N)c3[C@H](C1)C2` [HUPRINE X HYDROCHLORIDE]: the IC50 in the data set with Trypanosoma brucei [1] amounted to 0.3 µM; in the data set on Trypanosoma brucei [2], 0.84 µM; in the data set on L6, 12.5 µM.
